Measurements: ChEMBL document CHEMBL4387722

Legend:
[1] = biological target: T1, Phosphotyrosine protein phosphatase (Mycobacterium tuberculosis, UniProt A0A045ISB3); assay: Inhibition of Mycobacterium tuberculosis His-tagged PtpB expressed in Escherichia coli Rosetta 2 (DE3) using pNPP as substrate after 30 mins by spectrophotometric method
T1 sequence (A0A045ISB3 whole entry): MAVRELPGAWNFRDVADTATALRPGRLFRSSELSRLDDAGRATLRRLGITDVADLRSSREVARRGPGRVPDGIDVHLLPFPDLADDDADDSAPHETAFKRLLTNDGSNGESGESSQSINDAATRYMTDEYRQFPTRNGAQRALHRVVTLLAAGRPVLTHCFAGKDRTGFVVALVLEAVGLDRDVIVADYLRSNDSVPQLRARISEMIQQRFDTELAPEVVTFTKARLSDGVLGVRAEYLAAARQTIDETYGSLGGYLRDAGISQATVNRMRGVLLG

[2] = biological target: T2, Tyrosine-protein phosphatase non-receptor type 1 (Homo sapiens, UniProt P18031); assay: Inhibition of human PTPN1 expressed in Escherichia coli Rosetta 2 (DE3) using pNPP as substrate after 45 mins by spectrophotometric method
T2 sequence (P18031 whole entry): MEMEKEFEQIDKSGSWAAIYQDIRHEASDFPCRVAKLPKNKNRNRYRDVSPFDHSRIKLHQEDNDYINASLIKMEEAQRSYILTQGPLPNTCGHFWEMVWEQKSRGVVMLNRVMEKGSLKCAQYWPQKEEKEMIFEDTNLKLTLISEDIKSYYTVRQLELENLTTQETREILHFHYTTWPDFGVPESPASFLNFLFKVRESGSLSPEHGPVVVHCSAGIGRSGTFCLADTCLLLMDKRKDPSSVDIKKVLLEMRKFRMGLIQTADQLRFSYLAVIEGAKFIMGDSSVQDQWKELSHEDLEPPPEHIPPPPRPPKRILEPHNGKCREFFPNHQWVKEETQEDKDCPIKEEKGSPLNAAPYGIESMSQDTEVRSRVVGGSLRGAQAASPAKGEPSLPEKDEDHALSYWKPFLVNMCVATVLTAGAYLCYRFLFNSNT

[3] = biological target: T3, Tyrosine-protein phosphatase non-receptor type 2 (Homo sapiens, UniProt P17706); assay: Inhibition of human PTPN2 expressed in Escherichia coli Rosetta 2 (DE3) using pNPP as substrate after 45 mins by spectrophotometric method
T3 sequence (P17706 whole entry): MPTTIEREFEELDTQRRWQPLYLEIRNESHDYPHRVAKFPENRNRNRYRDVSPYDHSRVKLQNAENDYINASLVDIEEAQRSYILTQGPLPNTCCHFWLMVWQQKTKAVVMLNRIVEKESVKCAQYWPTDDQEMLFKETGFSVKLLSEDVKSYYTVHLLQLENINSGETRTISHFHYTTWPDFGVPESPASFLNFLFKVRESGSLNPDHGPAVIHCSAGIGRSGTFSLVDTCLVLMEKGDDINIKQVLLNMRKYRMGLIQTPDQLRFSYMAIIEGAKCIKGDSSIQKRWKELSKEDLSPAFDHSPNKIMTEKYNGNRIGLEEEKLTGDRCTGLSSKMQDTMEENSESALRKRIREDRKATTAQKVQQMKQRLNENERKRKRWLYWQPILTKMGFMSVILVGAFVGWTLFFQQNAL

[4] = biological target: T4, Tyrosine-protein phosphatase non-receptor type 5 (Homo sapiens, UniProt P54829); assay: Inhibition of human PTPN5 expressed in Escherichia coli Rosetta 2 (DE3) using pNPP as substrate after 45 mins by spectrophotometric method
T4 sequence (P54829 whole entry): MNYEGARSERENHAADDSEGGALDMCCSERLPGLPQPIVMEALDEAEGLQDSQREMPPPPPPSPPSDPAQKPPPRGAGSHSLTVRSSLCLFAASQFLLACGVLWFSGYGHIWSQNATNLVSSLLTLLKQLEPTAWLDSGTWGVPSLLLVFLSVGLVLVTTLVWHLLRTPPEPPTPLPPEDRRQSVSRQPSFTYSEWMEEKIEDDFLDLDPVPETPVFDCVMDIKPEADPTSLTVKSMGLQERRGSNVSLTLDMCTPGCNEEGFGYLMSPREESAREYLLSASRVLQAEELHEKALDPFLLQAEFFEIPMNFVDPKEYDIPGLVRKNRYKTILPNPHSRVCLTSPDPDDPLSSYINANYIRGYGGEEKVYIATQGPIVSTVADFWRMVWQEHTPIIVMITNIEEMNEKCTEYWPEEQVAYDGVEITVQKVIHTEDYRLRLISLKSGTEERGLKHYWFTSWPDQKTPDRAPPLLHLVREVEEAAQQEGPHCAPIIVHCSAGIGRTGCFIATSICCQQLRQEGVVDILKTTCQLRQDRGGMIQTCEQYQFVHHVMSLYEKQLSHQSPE

[5] = tested on: Mycobacterium tuberculosis; assay: Antitubercular activity against Mycobacterium tuberculosis H37Rv after 5 days at 200 uM relative to control; type: functional; settings: 120 h
How it was run: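 M. tuberculosis grown in liquid culture with compound at a fixed 200 μM for 5 days. Growth inhibition expressed as percent of control.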

[6] = Inhibition of refolded rhodanese (unknown origin) preincubated with Escherichia coli GroEL/GroES for 60 mins by measuring rhodanese enzyme activity followed by compound addition by Fe(SCN)3 dye based spectrometric analysis; parameters: species or system Homo sapiens
[7] = biological target: T5, Malate dehydrogenase, mitochondrial (Sus scrofa, UniProt P00346); assay: Inhibition of refolded pig heart mitochondrial MDH preincubated with Escherichia coli GroEL/GroES for 45 mins using sodium mesoxalate as substrate followed by compound addition and measured after 20 to 30 mins by spectrometric analysis
T5 sequence (P00346 whole entry): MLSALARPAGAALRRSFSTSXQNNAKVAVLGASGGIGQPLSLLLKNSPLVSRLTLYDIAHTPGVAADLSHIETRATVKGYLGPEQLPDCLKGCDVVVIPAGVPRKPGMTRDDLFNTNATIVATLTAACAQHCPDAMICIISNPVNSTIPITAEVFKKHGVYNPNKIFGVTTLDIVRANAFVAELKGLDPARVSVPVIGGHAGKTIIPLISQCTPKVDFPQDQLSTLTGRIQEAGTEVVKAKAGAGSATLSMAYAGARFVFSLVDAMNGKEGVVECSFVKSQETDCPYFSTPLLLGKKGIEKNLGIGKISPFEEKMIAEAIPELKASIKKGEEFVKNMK

E. coli GroEL/ES [8] = biological target: T6, E. coli GroEL/ES (Escherichia coli, UniProt P0A6F5); assay: Inhibition of Escherichia coli GroEL expressed in Escherichia coli DH5alpha/Escherichia coli GroES expressed in Escherichia coli BL21 (DE3) assessed as reduction in GroEL/GroES-mediated denatured rhodanese refolding by measuring rhodanese enzyme activity after 45 mins by Fe(SCN)3 dye based spectrometric analysis
T6 sequence (P0A6F5 whole entry, looked up): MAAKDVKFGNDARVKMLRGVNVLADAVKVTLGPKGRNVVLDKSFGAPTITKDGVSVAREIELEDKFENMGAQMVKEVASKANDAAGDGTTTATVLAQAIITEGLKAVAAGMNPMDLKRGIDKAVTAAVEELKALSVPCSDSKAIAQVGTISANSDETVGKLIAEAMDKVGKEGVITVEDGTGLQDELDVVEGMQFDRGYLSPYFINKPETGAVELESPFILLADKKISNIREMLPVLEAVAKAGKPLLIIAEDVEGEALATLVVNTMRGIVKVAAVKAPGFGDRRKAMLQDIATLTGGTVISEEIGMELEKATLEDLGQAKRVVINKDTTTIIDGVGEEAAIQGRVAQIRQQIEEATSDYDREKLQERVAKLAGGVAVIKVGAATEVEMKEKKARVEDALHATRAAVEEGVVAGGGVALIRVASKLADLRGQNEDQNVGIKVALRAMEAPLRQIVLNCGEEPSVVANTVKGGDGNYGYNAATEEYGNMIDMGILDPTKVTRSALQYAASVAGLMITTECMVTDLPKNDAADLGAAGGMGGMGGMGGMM

E. coli GroEL/ES [9] = biological target: T6, E. coli GroEL/ES; assay: Inhibition of Escherichia coli GroEL expressed in Escherichia coliDH5alpha/Escherichia coli GroES expressed in Escherichia coli BL21 (DE3) assessed as reduction in GroEL/GroES-mediated denatured pig heart mitochondrial MDH refolding by measuring MDH enzyme activity using sodium mesoxalate as substrate after 20 to 40 mins by spectrometric analysis
HSP60/HSP10 = HSP60/HSP10 (Homo sapiens, UniProt P10809); assay: Inhibition of human HSP60 expressed in Escherichia coli Rosetta 2(DE3)/human HSP10 expressed in Escherichia coli Rosetta 2(DE3) pLysS cells assessed as reduction in HSP60/HSP10-mediated denatured pig heart mitochondrial MDH refolding by measuring MDH enzyme activity using sodium mesoxalate as substrate after 40 to 60 mins by spectrometric analysis
Sequence of HSP60/HSP10 (P10809 whole entry): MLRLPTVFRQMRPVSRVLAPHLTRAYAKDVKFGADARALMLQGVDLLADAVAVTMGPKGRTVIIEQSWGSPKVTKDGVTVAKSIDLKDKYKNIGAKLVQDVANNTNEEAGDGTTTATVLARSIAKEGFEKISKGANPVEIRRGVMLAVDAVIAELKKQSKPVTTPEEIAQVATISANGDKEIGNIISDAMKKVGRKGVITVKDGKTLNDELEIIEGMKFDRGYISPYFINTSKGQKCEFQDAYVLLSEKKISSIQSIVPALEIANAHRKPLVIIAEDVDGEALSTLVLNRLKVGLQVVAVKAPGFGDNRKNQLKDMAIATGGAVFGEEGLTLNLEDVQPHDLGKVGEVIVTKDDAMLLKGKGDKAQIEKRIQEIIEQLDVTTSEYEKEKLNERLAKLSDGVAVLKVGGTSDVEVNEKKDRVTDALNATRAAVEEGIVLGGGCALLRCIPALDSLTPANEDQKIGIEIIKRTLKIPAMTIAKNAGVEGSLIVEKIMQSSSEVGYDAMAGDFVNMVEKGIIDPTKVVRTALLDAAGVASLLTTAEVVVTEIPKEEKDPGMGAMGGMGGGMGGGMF
Sequence of HSP60/HSP10 (P61604 whole entry, further chain): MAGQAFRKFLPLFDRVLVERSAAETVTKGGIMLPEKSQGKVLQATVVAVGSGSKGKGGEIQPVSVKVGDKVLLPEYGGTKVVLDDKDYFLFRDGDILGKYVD

[10] = Cytotoxicity against human THLE3 cells assessed as reduction in cell viability after 48 hrs by Alamar blue assay; type: cell-based
How it was run: (§1)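 Alamar Blue viability read-out. Human liver (THLE-3) and kidney (HEK 293) cells incubated with compound for 48 h. Tested in dose-response to derive CC50.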

[11] = Cytotoxicity against human HEK293 cells assessed as reduction in cell viability after 48 hrs by Alamar blue assay; type: cell-based; how it was run: as §1

Compound | IC50 [1] | IC50 [2] | IC50 [3] | IC50 [4] | inhibition at 200 µM [5] | IC50 [6] | IC50 [7] | IC50 (E. coli GroEL/ES [8]) | IC50 (E. coli GroEL/ES [9]) | IC50 (HSP60/HSP10) | CC50 at 48 h [10] | CC50 at 48 h [11]
O=S(=O)(Nc1ccc(-c2nc3ccccc3o2)cc1)c1cccc(Cl)c1 | 43 µM | 37 µM | 67 µM | 545 µM | 33% | > 100 µM | > 63 µM | 168 µM | 79 µM | 54 µM | 83 µM | > 100 µM
O=S(=O)(Nc1ccc(-c2nc3ccccc3o2)cc1)c1ccc(Cl)c(C(F)(F)F)c1 | 29 µM | 28 µM | 28 µM | 34 µM | 18% | > 100 µM | > 63 µM | 67 µM | 23 µM | 12 µM | 81 µM | 69 µM
Cc1cccc(S(=O)(=O)Nc2ccc(-c3nc4ccccc4o3)cc2)c1 | 40 µM | 37 µM | 40 µM | 28 µM | 13% | > 100 µM | > 63 µM | 165 µM | 92 µM | > 100 µM | 81 µM | > 100 µM
O=S(=O)(Nc1ccc(-c2nc3ccccc3o2)cc1)c1ccccc1O | 31 µM | 33 µM | 57 µM | 36 µM | 0% | > 100 µM | > 63 µM | 126 µM | 83 µM | > 100 µM | 81 µM | > 100 µM
COc1ccc(Cl)cc1S(=O)(=O)Nc1ccc2oc(-c3ccccc3)nc2c1 | 31 µM | 27 µM | 25 µM | 37 µM | 0% | > 100 µM | > 63 µM | 105 µM | 81 µM | > 100 µM | 31 µM | 74 µM
CS(=O)(=O)Nc1ccc(-c2nc3ccccc3o2)cc1 | > 100 µM | > 100 µM | > 100 µM | > 100 µM | 23% | > 100 µM | > 63 µM | > 250 µM | > 100 µM | > 100 µM | > 100 µM | > 100 µM
O=S(=O)(Nc1ccc2oc(-c3ccccc3)nc2c1)c1ccc(C(F)(F)F)cc1 | 26 µM | 36 µM | 44 µM | 27 µM | 0% | > 100 µM | > 63 µM | 159 µM | 64 µM | > 100 µM | 49 µM | 74 µM
O=S(=O)(Nc1ccc2oc(-c3ccccc3)nc2c1)c1ccc(Cl)c(Cl)c1 | 33 µM | 35 µM | 33 µM | 25 µM | 22% | > 100 µM | > 63 µM | 152 µM | 79 µM | > 100 µM | 55 µM | 71 µM
O=S(=O)(Nc1ccc2oc(-c3ccccc3)nc2c1)c1ccccc1C(F)(F)F | 58 µM | 44 µM | 55 µM | 37 µM | 45% | > 100 µM | > 63 µM | 162 µM | 92 µM | > 100 µM | 59 µM | 80 µM
O=[N+]([O-])c1cc(S(=O)(=O)Nc2ccc3oc(-c4ccccc4)nc3c2)ccc1Cl | 33 µM | 35 µM | 40 µM | 32 µM | 1% | > 100 µM | > 63 µM | 18 µM | 16 µM | 17 µM | 25 µM | 90 µM
O=S(=O)(Nc1ccc2oc(-c3ccccc3)nc2c1)c1ccc(Cl)cc1 | 56 µM | 44 µM | 35 µM | 26 µM | 0% | > 100 µM | > 63 µM | 149 µM | > 100 µM | > 100 µM | 40 µM | 65 µM
O=S(=O)(Nc1ccc2oc(-c3ccccc3)nc2c1)c1cccc(C(F)(F)F)c1 | 77 µM | 83 µM | 76 µM | 45 µM | 41% | > 100 µM | > 63 µM | 180 µM | 95 µM | > 100 µM | 58 µM | > 100 µM
Cc1ccc(S(=O)(=O)Nc2ccc(-c3nc4ccccc4o3)cc2)cc1 | 52 µM | 42 µM | 49 µM | 45 µM | 28% | > 100 µM | > 63 µM | 157 µM | > 100 µM | > 100 µM | 82 µM | 88 µM
O=S(=O)(Nc1ccc2oc(-c3ccccc3)nc2c1)c1ccccc1Cl | 50 µM | 40 µM | 42 µM | 35 µM | 13% | > 100 µM | > 63 µM | 103 µM | 90 µM | > 100 µM | 43 µM | 73 µM
